High-throughput results as filed in PubChem.
VLA-4 inh: inhibition in a human VLA-4 binding assay | P13612 | VLA-4 expressing cells, ligand binding flow cytometry | inhibition, % (about 7 µM as worked out from the volumes in the protocol) | hit rate 0.2% among 330,000 | AID 2557; in the data active = inhibition above about 50%
PG9 binder: PG9 antibody binding by small molecule; TR-FRET gp120-PG9 antibody binding; inhibition, % at 6.7 µM; hit rate 0.43% among 360,000; AID 624416; in the data active = inhibition above about 8.5%
NR1D1 modulator: modulates human Rev-erb alpha binding to DNA; hit rate 0.79% among 370,000; P20393; AID 1259318; activity, % at 10 µM; Rev-erbα–FITC-DNA binding, fluorescence polarization, 90 min;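 active = activity above about 14%, limit read from the data; passing the limit was not always enough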;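 note: 0% = DMSO wells with 35 nM protein and 100% = DMSO wells with 750 nM protein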
NR2E3 ag-1: agonists of human NR2E3 nuclear receptor. inhibition of corepressor binding, % at 3.98 µM. Q9Y5X4. CHO-S Gal4-NCOR/VP16-NR2E3 two-hybrid, luciferase. hit rate 0.35% among 360,000;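 active = inhibition above the mean of all tested compounds plus 3 SD, cut at about 70% in these data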;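 note: 0% = DMSO with NR2E3 transfected cells and 100% = cells lacking NR2E3 construct; higher means lower luciferase signal from less NR2E3 corepressor binding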
Target sequence (Q9Y5X4 whole entry, looked up, the tested form may be a part): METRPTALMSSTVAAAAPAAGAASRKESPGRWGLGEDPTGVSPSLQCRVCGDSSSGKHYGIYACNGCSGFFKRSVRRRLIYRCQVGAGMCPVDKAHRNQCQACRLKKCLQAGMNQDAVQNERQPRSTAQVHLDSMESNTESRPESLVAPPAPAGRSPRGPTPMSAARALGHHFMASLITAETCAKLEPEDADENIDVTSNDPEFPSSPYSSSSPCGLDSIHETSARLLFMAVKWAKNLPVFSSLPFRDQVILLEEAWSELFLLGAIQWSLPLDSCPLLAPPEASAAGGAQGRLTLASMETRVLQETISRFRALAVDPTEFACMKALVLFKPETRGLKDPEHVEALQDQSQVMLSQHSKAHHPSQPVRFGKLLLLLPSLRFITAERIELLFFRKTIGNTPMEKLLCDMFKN
NR2E3 ag-2: agonists of human nuclear receptor NR2E3; Q9Y5X4; GST-NR2E3/biotin-RetCOR TR-FRET, 1536-well; inhibition of corepressor binding, % at 4.78 µM; hit rate 0.12% among 320,000;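 active = percent inhibition above the cutoff of mean plus 3 SD of all tested compounds, set per screening campaign, cut at about 20% in these data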;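 note: 0% = DMSO wells and 100% = biotin wells as full block of FRET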
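Test system – NR2E3–RetCOR corepressor complex · Quantity – NR2E3 fusion 1.35 nM · Buffer or medium – Tris pH 7.5 · Incubation – Compound–protein incubation for 5 h at 4 °C · Technique – TR-FRET, Eu(K)-anti-GST donor, streptavidin-D2 acceptor, ex 340, em 617/671 nm · Evaluation – percent inhibition of 671/617 nm emission ratio versus biotin and DMSO controls · Plate – 1536-well format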
Rev-erbA confirm: confirmation of modulators of human Rev-erb alpha DNA binding; AID 1259319; shares compounds with NR1D1 modulator; hit rate 61% among 3,000; activation, % at 25 µM; Rev-erb alpha FITC-DNA binding, fluorescence polarization, 90 min;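 active = activation at or above a set limit, or at least 3 SD above the negative control mean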;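 note: 0% = 35 nM protein with DMSO and 100% = 750 nM protein high control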
Starred values were filed as active, the others as inactive; nt = no result given. An excerpt weighted towards active compounds, which were near 1.6% of everything screened.

SMILES	VLA-4 inh	PG9 binder	NR1D1 modulator	NR2E3 ag-1	NR2E3 ag-2	Rev-erbA confirm
COC(=O)[C@@]12CCCCN1[C@H](c1ccc(-c3cc(C(C)=O)cs3)c(OC)c1)[C@H]1C(=O)N(C)C(=O)[C@H]12	-11	-3	41*	-12	-1	34*
CC[C@@H]1/C(=C/c2ccccc2)N2C(=O)C[C@@H](c3ccccc3)N=C2N1Cc1ccc(OC)cc1OC	nt	nt	3	nt	nt	nt
O=C(Nc1ccc(F)cc1F)C1CCN(c2ncnc3c2sc2cccc(F)c23)CC1	-17	0	33*	-83	-2	27*
O=C(CCC(=O)N1CCN(C2c3ccccc3-c3ccccc32)CC1)Nc1nnc(C(F)(F)F)s1	nt	nt	4	nt	nt	nt
O=C(Nc1nccs1)c1ccc(-c2ccc(Cl)cc2)o1	-10	1	17	-122	2	nt
CC(=O)NC(c1ccc(F)c(F)c1)c1nc(-c2ccc(F)c(Cl)c2)cs1 (stereo not drawn)	nt	0	42*	1	nt	-5
COc1ccc(-c2c(C#Cc3ccsc3)c3cc(-c4ccc5c(c4)OCO5)ccc3n2C)cc1	16	0	21*	-15	-6	30*
O=C(NNc1ccccc1)c1ccccc1	nt	-1	2	37	nt	nt
CN(C)c1cc(-c2ccc(Cl)c(Cl)c2)oc(=O)c1Cl	-1	0	36*	-6	3	-4
Cc1cc2n(n1)C(c1cn(-c3ccccc3)nc1C)Nc1ccccc1-2 (stereo not drawn)	35	0	29*	-10	0	5
COC(=O)Cn1c(=NC(=O)c2ccc(S(=O)(=O)N3CCc4ccccc4C3)cc2)sc2cc(OC)ccc21	17	7	39*	-9	3	2
Cc1cc(NC(=O)CSc2nc3c(C)c(C)ccc3cc2C)no1	-1	-2	25*	16	-2	15
COc1ccccc1NC(=O)CSc1ncnc2c1oc1ccccc12	-7	3	1	7	-2	nt
CCOC(=O)c1c(-c2ccc(C)cc2)csc1NC(=O)c1cccc(N2C(=O)CCC2=O)c1	10	-1	26*	2	-5	9
S=c1nc(-c2ccccc2)[nH]c2ccccc12	-3	3	5	27	17	nt
N#C/C(=N/Nc1ccc([N+](=O)[O-])cc1)C(=N)N1CCCCC1	nt	-3	28*	-125	nt	20*
COc1ccc(C(=O)Nc2ccc(Cn3ccnc3)cc2)cc1OC	13	0	4	-40	2	nt
COC(=O)c1cc2c(c3c4cc(OC)ccc4n(S(=O)(=O)c4ccc(OC)cc4)c13)C(=O)N(C)C2	nt	-1	1	nt	nt	nt
Cc1ccnc(NC(=O)CNC(=O)c2sc3ccccc3c2Cl)c1	2	6	35*	-56	8	6
CCOC(=O)c1c(NC(=O)c2nc3n(n2)C(C(F)F)CC(C)N3)sc2c1CCCC2 (stereo not drawn)	7	0	22*	-10	0	7
CCCCCCN1C=CC(=C/C=C(\C#N)C(=O)OCC)C=C1	-60	-14	58*	-28	1	30*
CC(C)CCNc1nnnc2c1sc1nc(N3CCOCC3)c3c(c12)CC(C)(C)SC3	2	-1	21*	-6	4	5
Cc1cc(NC(=O)CSc2nc(-c3ccccc3Cl)nc3c2c(=O)n(C)c(=O)n3C)no1	5	1	28*	0	2	7
COC(=O)c1ccncc1C(=O)Nc1ccc(OC)cc1	9	nt	nt	13	-1	nt
O=C(Nc1cccnc1)c1sc2cccc(F)c2c1Cl	8	0	3	-113	1	nt
CCN(CC)S(=O)(=O)c1ccc(N2CCOCC2)c(NC(=O)c2cc3ccccc3oc2=O)c1	5	-3	1	-7	3	nt
COc1ccc(N2C(=O)c3cc4ccccc4cc3C2=O)cc1	-13	-1	11	-17	1	nt
N#Cc1cnn(-c2ccc([N+](=O)[O-])cc2[N+](=O)[O-])c1N	nt	3	4	-22	nt	nt
CCCn1c(=N)n(CC(O)COc2ccc(C)cc2)c2ccccc21 (stereo not drawn)	7	0	0	17	-4	nt
